The source of these data is ChEMBL document CHEMBL4513216, “Probing the Open Global Health Chemical Diversity Library for Multistage-Active Starting Points for Next-Generation Antimalarials” (ACS Infect Dis, 2020).

The data set in a line: Toxicity liver stage against HepG2, at 10uM. The class given is cell-based. Further details: test concentration 10 uM, cell line HepG2-A16-CD81EGFP. As to conditions: human, HepG2-A16-CD81EGFP cells; read-out: INHIBITION
In short, it runs like this:
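Uninfected HepG2-A16-CD81EGFP cells, 3 × 10^3 per well, 1536-well, plated on prespotted compound at 10 μM final, parasite-free screening media added to match infected plates; puromycin 10 μM positive, DMSO 0.5% negative; run in parallel with 48 h PbLuc assay at 37 °C, 5% CO2; viability by CellTiter-Glo luminescence, normalized to controls.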
For `Cc1ncc(-c2nc3cc(S(=O)(=O)N4CCCC4)ccc3n2C)cn1`, the cytotoxicity at 10 µM was -21%.
The figure for `CC(C)Oc1cccc(CN(C)C(=O)Nc2cccn(C)c2=O)c1` is -6.13%.
The figure for `COc1cccc(N2CCN(C(=O)C(O)c3ccccc3Cl)CC2=O)c1` (stereo unspecified) is 3.25%; for `Cc1cnn(CC(C)NCCc2cccs2)c1` (stereo unspecified) it is -1.52%.
For the compound `CNS(=O)(=O)c1cccc(CNC(=O)c2c(C)nn(C)c2C)c1`, the cytotoxicity at 10 µM turned out to be 9.26%.
For `CN(C)C(=O)C1OC2(CCNCC2)c2ccccc21` (stereo unspecified), the cytotoxicity at 10 µM worked out at 0.37%.
The figure for `CCC(=O)N1CCC(Cc2ccccc2-c2cccc(C)c2)(C(N)=O)C1` (stereo unspecified) is -27.5%.
Then `COc1c(CNC2CCCOc3ccc(F)cc32)c(C)nn1C` (stereo unspecified), with 1.51%.
Then `COc1ccc(CN2CCCC2c2cccc(F)c2)c(OC)c1OC` (stereo unspecified), with 3.48%; and `CCC(C)(C)NC(=O)c1ccc(NC(=O)NCc2cc(C)no2)cc1`, with 0.696%.
As for `Cc1ccc(-c2cc(CNC(=O)N3CCC(CO)CC3)on2)cc1`, the cytotoxicity at 10 µM was -7.69%.
Then `Cc1nn(C)c2cn(CC(=O)NC3CCSCC3)nc12`, with 0.243%; and `COc1cc(C)nc(N2CCN(C(=O)c3ccc(Cl)o3)CC2)n1`, with -3.22%; and `COc1ccc(CNC(=O)CNc2cc3c(cc2Cl)OCCO3)cc1`, with -0.238%.
Then `Cc1ccc(S(=O)(=O)N2CCC3(CC(C(=O)NCC(C)C)=NO3)C2)cc1` (stereo unspecified), with -0.819%; and `CN(Cc1cn2c(n1)CN(Cc1nccs1)CC2)Cc1ccco1`, with -77.2%; and `O=C(c1ccncc1)N1C[C@H]2CC[C@@H](C1)N(S(=O)(=O)c1cccnc1)C2`, with -3.51%.
The figure for `O=c1[nH]nc2nc(N3CCOCC3)ccn12` is -5.08%.
For the compound `Cc1nn(-c2ncccn2)c2c1C(c1cnn(C)c1)SCC(=O)N2` (stereo unspecified), the cytotoxicity at 10 µM is -45%.
The figure for `Cc1c(C(=O)N2CC(O)C2)nnn1-c1cccc2cnccc12` is 3.04%; for `CCOc1ccc(N2CCCN=C2NC(=O)c2cccc(Cl)c2)cc1` it is -10.1%.
Then `COc1ccc(C(C)N(C)Cc2c(C(C)C)[nH]c3ncccc23)cc1` (stereo unspecified), with -7.99%.
The figure for `CC(C)CN1CC2(CCN(C(=O)c3nc4ncccn4n3)CC2)CC1=O` is 0.345%.
In the case of `CSCc1cc(F)ccc1CNCc1cccnc1`, the cytotoxicity at 10 µM was -9.84%.
The figure for `CN(CCc1ccccn1)C(=O)CCC1CCCN(c2ncccn2)C1` (stereo unspecified) is 1.64%; for `COc1ccnc(N2CCN(C(=O)Cc3ccsc3)CC2)n1` it is -3%; for `CC(C)c1ccc(CN[C@@H]2COC[C@H]2c2ccc(F)cc2)cc1` it is -7.52%.
The figure for `O=C(COCC1CC1)NCC(c1ccccc1)N1CCc2sccc2C1` (stereo unspecified) is 16.6%.
With `COC(=O)N1CCN(c2ncnc3nc(C)cc(C)c23)CC1`, the cytotoxicity at 10 µM was -15.2%.
The figure for `COc1ccc(CC(=O)Nc2c(C)nc(N3CCOCC3)nc2C)cc1` is 5.39%; for `Cn1nc(C2CCNC2)c2c(C(=O)NCC(F)(F)F)cc(C3CC3)nc21` (stereo unspecified) it is 8.41%; for `CN1CCO[C@@H]2CN(C(=O)NCc3ccccc3)CC[C@@H]2C1` it is -104%.
The figure for `COCC(=O)N1CCCCC1c1nc(C)c2c(n1)N(C1CC1)C(=O)CC2` (stereo unspecified) is -1%.
Consider `CC(C)N1CCN(c2ccc3ccc(C(=O)NC4CCCC4)cn23)CC1`, for which the cytotoxicity at 10 µM worked out at 1.26%.
The figure for `Cc1ncc(C(=O)NCCNC(=O)c2ccccc2)s1` is -3.67%; for `Cc1nc(COc2ccc(S(=O)(=O)N(C)C)cc2)sc1C` it is -1.13%.
Then `COC(=O)c1cccc(CNC(=O)CCC(F)(F)F)c1`, with 11.6%.
Then `CCn1c(C)nnc1CN(C)C1CCN(Cc2nnc(C3CC3)o2)C1` (stereo unspecified), with -11.6%; and `CC(C)c1nc2n(n1)CC(NCc1nc(-c3ccccn3)no1)CC2` (stereo unspecified), with -5.08%; and `Cc1cc(C)n(CC2CCCCN2CCCS(N)(=O)=O)n1` (stereo unspecified), with 6.28%.
For the compound `Cc1cccc(N2CCC(N3CCCC4(CNC(=O)O4)C3)CC2)c1C` (stereo unspecified), the cytotoxicity at 10 µM is -6.67%.
Then `CCC1=N[C@@]2(CC[C@@H]3CN(Cc4ccc(F)cc4)C[C@@H]32)C(=O)N1C`, with -106%.
For the compound `Cc1cc(NCC2(O)CCOCC2)nc2ccccc12`, the cytotoxicity at 10 µM is -8.98%.
The figure for `Cc1nc(CN(C)C2CCN(Cc3cccc4c3OCCO4)C2)no1` (stereo unspecified) is -13.9%; for `O=C(NCc1cc(-c2ccccc2)no1)NC1CCCCNC1=O` (stereo unspecified) it is -145%; for `CC(C)(C)c1ccn(C2(C(=O)O)CCN(c3ccnc(N)n3)CC2)n1` it is 3.63%.
Then `CCN(C1CCN(c2cccc(F)c2C(C)=O)CC1)S(C)(=O)=O`, with 5.17%; and `Cc1nnc(NC(=O)c2cc(S(=O)(=O)N3CCSCC3)c[nH]2)s1`, with -7.01%.
The figure for `COCCC(C)NC(=O)N1CCC(n2ccc(C(F)(F)F)n2)CC1` (stereo unspecified) is -3.9%; for `Cc1nn(C)c(C)c1C1CCCN1C(=O)c1cnc2n[nH]c(C)c2c1` (stereo unspecified) it is -8.38%.
As for `CS(=O)(=O)NCCC(=O)Nc1ccccc1N1CCc2ccccc21`, the cytotoxicity at 10 µM is 11.9%.
As to `Cc1nc(C2CCN(C(=O)c3ccc(=O)n(C)c3)CC2)c2sccn12`, the cytotoxicity at 10 µM was -5.38%.
With `O=C1N(CC2CC2)C(c2cncs2)NC12CCCC2` (stereo unspecified), the cytotoxicity at 10 µM is -3.84%.
The figure for `Cc1noc(C)c1CN1CCC(c2nnc(Cn3cccn3)n2C)CC1` is 3.82%; for `COCCN(C(=O)c1ccn(-c2ccc(OC)cc2)n1)C(C)C(N)=O` (stereo unspecified) it is 0.337%; for `COCC(=O)N1CCC([C@@H]2C[C@H](C(F)(F)F)n3nc(C)cc3N2)CC1` it is -33.6%.
Then `N#Cc1cccc(OCCN2CCC(C(=O)N3CCOCC3)CC2)c1`, with -42.3%; and `CN1CCC(N2CCOC[C@H]2c2nc(C(C)(C)C)c[nH]2)CC1`, with 2.73%; and `O=C(Nc1ccn(Cc2cccc3cccnc23)n1)C1COCCO1` (stereo unspecified), with 5.18%.
The figure for `Cc1ccc(CN2CCCC3(CCC(=O)N3)CC2)s1` (stereo unspecified) is -5.84%; for `COCC1CN(C(=O)c2cccn2C)Cc2nccn2C1` (stereo unspecified) it is 6.92%; for `Cc1nc(C2CN(C)CCO2)cc(N2CCSCC2)n1` (stereo unspecified) it is -15.6%.
For the compound `c1cnc(N2CCOCC3(CCCN(Cc4cc[nH]n4)C3)C2)nc1` (stereo unspecified), the cytotoxicity at 10 µM worked out at 3.35%.
For the compound `Cc1ccccc1Cc1cnc(NC(=O)C2CNC(=O)N2)s1` (stereo unspecified), the cytotoxicity at 10 µM was -3.37%.
Then `CNC(=O)[C@@H]1C[C@H](n2cc(-c3ccc(Cl)cc3)nn2)CN1`, with 5.89%; and `Clc1snnc1CN1CCCCC1Cn1cccn1` (stereo unspecified), with -14.8%; and `CCCc1nnc(SCc2cc(=O)n3c4c(sc3n2)CCCC4)[nH]1`, with -1.05%.
The figure for `Cc1ccc(N2CCCc3sc(C(=O)NCc4ccncc4)nc32)nn1` is 14.6%.
The figure for `CC(C)CN1C(=O)C2(CCCC2)NC12CCSCC2` is -135%; for `Cc1ccc(N(CCC#N)C(=O)CN2CCCC2c2cccs2)cc1` (stereo unspecified) it is -3.75%.
Turning to `CCn1cc(C(=O)NCc2csc(Br)c2)cn1`, the cytotoxicity at 10 µM is 4.84%.
